Reference: ChEMBL document CHEMBL5376013, “Design, synthesis and biological evaluation of novel morpholinopyrimidine-5-carbonitrile derivatives as dual PI3K/mTOR inhibitors” (RSC Med Chem, 2024)

Experiments:
Type in all cases: functional
Details in all cases: read-out: GI
[1] = system: CCRF-CEM; assay: Antitumor activity against human CCRF-CEM cells assessed as growth inhibition at 10 uM relative to control
In short: (§1)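 After drug addition, plates were incubated 48 h at 37 °C under 5% CO2. Adherent cells were fixed with cold TCA (10% final, 60 min, 4 °C) and suspension cells with 16% final TCA. Staining used 0.4% SRB in 1% acetic acid, solubilized in 10 mM trizma, read at A515. Percent growth was calculated from time-zero, control and treated absorbances.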

[2] = system: K562; assay: Antitumor activity against human K562 cells assessed as growth inhibition at 10 uM relative to control; in short: as §1
[3] = system: MOLT-4; assay: Antitumor activity against human MOLT-4 cells assessed as growth inhibition at 10 uM relative to control; in short: as §1
[4] = system: RPMI-8226; assay: Antitumor activity against human RPMI-8226 cells assessed as growth inhibition at 10 uM relative to control; in short: as §1
[5] = system: EKVX; assay: Antitumor activity against human EKVX cells assessed as growth inhibition at 10 uM relative to control; in short: as §1
[6] = system: NCI-H226; assay: Antitumor activity against human NCI-H226 cells assessed as growth inhibition at 10 uM relative to control; in short: as §1
[7] = system: NCI-H23; assay: Antitumor activity against human NCI-H23 cells assessed as growth inhibition at 10 uM relative to control; in short: as §1
[8] = system: NCI-H322M; assay: Antitumor activity against human NCI-H322M cells assessed as growth inhibition at 10 uM relative to control; in short: as §1
[9] = system: NCI-H522; assay: Antitumor activity against human NCI-H522 cells assessed as growth inhibition at 10 uM relative to control; in short: as §1
[10] = system: COLO 205; assay: Antitumor activity against human COLO 205 cells assessed as growth inhibition at 10 uM relative to control; in short: as §1
[11] = system: HCT-116; assay: Antitumor activity against human HCT-116 cells assessed as growth inhibition at 10 uM relative to control; in short: as §1
[12] = system: HCT-15; assay: Antitumor activity against human HCT-15 cells assessed as growth inhibition at 10 uM relative to control; in short: as §1
[13] = system: HT-29; assay: Antitumor activity against human HT-29 cells assessed as growth inhibition at 10 uM relative to control; in short: as §1
[14] = system: KM12; assay: Antitumor activity against human KM12 cells assessed as growth inhibition at 10 uM relative to control; in short: as §1
[15] = system: SW-620; assay: Antitumor activity against human SW-620 cells assessed as growth inhibition at 10 uM relative to control
In short: (§2)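 Drug exposure 48 h at 37 °C, 5% CO2. Adherent cells fixed with cold TCA (10% final), suspension cells with TCA (16% final). Stained with 0.4% SRB in 1% acetic acid, dissolved in 10 mM Tris, A515. Growth relative to time-zero and untreated control.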

[16] = system: SF-268; assay: Antitumor activity against human SF-268 cells assessed as growth inhibition at 10 uM relative to control; in short: as §1
[17] = system: SF-539; assay: Antitumor activity against human SF-539 cells assessed as growth inhibition at 10 uM relative to control; in short: as §1
[18] = system: SNB-19; assay: Antitumor activity against human SNB-19 cells assessed as growth inhibition at 10 uM relative to control; in short: as §2
[19] = system: SNB-75; assay: Antitumor activity against human SNB-75 cells assessed as growth inhibition at 10 uM relative to control; in short: as §2
[20] = system: U-251; assay: Antitumor activity against human U-251 cells assessed as growth inhibition at 10 uM relative to control; in short: as §2
[21] = system: LOX IMVI; assay: Antitumor activity against human LOX IMVI cells assessed as growth inhibition at 10 uM relative to control; in short: as §1
[22] = system: Malme-3M; assay: Antitumor activity against human Malme-3M cells assessed as growth inhibition at 10 uM relative to control; in short: as §1
[23] = system: M14; assay: Antitumor activity against human M14 cells assessed as growth inhibition at 10 uM relative to control; in short: as §1
[24] = system: MDA-MB-435; assay: Antitumor activity against human MDA-MB-435 cells assessed as growth inhibition at 10 uM relative to control; in short: as §1
[25] = system: SK-MEL-2; assay: Antitumor activity against human SK-MEL-2 cells assessed as growth inhibition at 10 uM relative to control; in short: as §1
[26] = system: SK-MEL-28; assay: Antitumor activity against human SK-MEL-28 cells assessed as growth inhibition at 10 uM relative to control; in short: as §2
[27] = system: SK-MEL-5; assay: Antitumor activity against human SK-MEL-5 cells assessed as growth inhibition at 10 uM relative to control; in short: as §2
[28] = system: UACC-257; assay: Antitumor activity against human UACC-257 cells assessed as growth inhibition at 10 uM relative to control; in short: as §2
[29] = system: UACC-62; assay: Antitumor activity against human UACC-62 cells assessed as growth inhibition at 10 uM relative to control; in short: as §2
[30] = system: OVCAR-3; assay: Antitumor activity against human OVCAR-3 cells assessed as growth inhibition at 10 uM relative to control; in short: as §1
[31] = system: OVCAR-5; assay: Antitumor activity against human OVCAR-5 cells assessed as growth inhibition at 10 uM relative to control; in short: as §1
[32] = system: OVCAR-8; assay: Antitumor activity against human OVCAR-8 cells assessed as growth inhibition at 10 uM relative to control; in short: as §1
[33] = system: NCI/ADR-RES; assay: Antitumor activity against human NCI-ADR-RES cells assessed as growth inhibition at 10 uM relative to control; in short: as §1
[34] = system: SK-OV-3; assay: Antitumor activity against human SK-OV-3 cells assessed as growth inhibition at 10 uM relative to control; in short: as §2
[35] = system: 786-0; assay: Antitumor activity against human 786-0 cells assessed as growth inhibition at 10 uM relative to control; in short: as §1
[36] = system: A498; assay: Antitumor activity against human A498 cells assessed as growth inhibition at 10 uM relative to control; in short: as §1
[37] = system: ACHN; assay: Antitumor activity against human ACHN cells assessed as growth inhibition at 10 uM relative to control; in short: as §1
[38] = system: CAKI-1; assay: Antitumor activity against human CAKI-1 cells assessed as growth inhibition at 10 uM relative to control; in short: as §1
[39] = system: RXF 393; assay: Antitumor activity against human RXF 393 cells assessed as growth inhibition at 10 uM relative to control; in short: as §1
[40] = system: SN12C; assay: Antitumor activity against human SN12C cells assessed as growth inhibition at 10 uM relative to control; in short: as §2
[41] = system: TK-10; assay: Antitumor activity against human TK-10 cells assessed as growth inhibition at 10 uM relative to control; in short: as §2
[42] = system: PC-3; assay: Antitumor activity against human PC-3 cells assessed as growth inhibition at 10 uM relative to control; in short: as §1
[43] = system: DU-145; assay: Antitumor activity against human DU-145 cells assessed as growth inhibition at 10 uM relative to control; in short: as §1
[44] = system: MCF7; assay: Antitumor activity against human MCF7 cells assessed as growth inhibition at 10 uM relative to control; in short: as §1
[45] = system: BT-549; assay: Antitumor activity against human BT-549 cells assessed as growth inhibition at 10 uM relative to control; in short: as §1
[46] = system: T47D; assay: Antitumor activity against human T47D cells assessed as growth inhibition at 10 uM relative to control; in short: as §2

N#Cc1c(-c2ccc(Cl)cc2)nc(NN)nc1N1CCOCC1
inhibition of growth at 10 µM [1]: < 1%
inhibition of growth at 10 µM [2]: < 1%
inhibition of growth at 10 µM [3]: < 1%
inhibition of growth at 10 µM [4]: < 1%
inhibition of growth at 10 µM [5]: 14.3%
inhibition of growth at 10 µM [6]: 14.1%
inhibition of growth at 10 µM [7]: 11.7%
inhibition of growth at 10 µM [8]: < 1%
inhibition of growth at 10 µM [9]: < 1%
inhibition of growth at 10 µM [10]: < 1%
inhibition of growth at 10 µM [11]: < 1%
inhibition of growth at 10 µM [12]: < 1%
inhibition of growth at 10 µM [13]: < 1%
inhibition of growth at 10 µM [14]: < 1%
inhibition of growth at 10 µM [15]: < 1%
inhibition of growth at 10 µM [16]: < 1%
inhibition of growth at 10 µM [17]: 12.3%
inhibition of growth at 10 µM [18]: < 1%
inhibition of growth at 10 µM [19]: 26.9%
inhibition of growth at 10 µM [20]: < 1%
inhibition of growth at 10 µM [21]: < 1%
inhibition of growth at 10 µM [22]: < 1%
inhibition of growth at 10 µM [23]: < 1%
inhibition of growth at 10 µM [24]: < 1%
inhibition of growth at 10 µM [25]: < 1%
inhibition of growth at 10 µM [26]: < 1%
inhibition of growth at 10 µM [27]: < 1%
inhibition of growth at 10 µM [28]: < 1%
inhibition of growth at 10 µM [29]: 10.7%
inhibition of growth at 10 µM [30]: < 1%
inhibition of growth at 10 µM [31]: < 1%
inhibition of growth at 10 µM [32]: < 1%
inhibition of growth at 10 µM [33]: < 1%
inhibition of growth at 10 µM [34]: < 1%
inhibition of growth at 10 µM [35]: < 1%
inhibition of growth at 10 µM [36]: 27.8%
inhibition of growth at 10 µM [37]: < 1%
inhibition of growth at 10 µM [38]: 20.8%
inhibition of growth at 10 µM [39]: < 1%
inhibition of growth at 10 µM [40]: < 1%
inhibition of growth at 10 µM [41]: < 1%
inhibition of growth at 10 µM [42]: < 1%
inhibition of growth at 10 µM [43]: < 1%
inhibition of growth at 10 µM [44]: 1%
inhibition of growth at 10 µM [45]: < 1%
inhibition of growth at 10 µM [46]: 17.4%
